Data as given in ChEMBL document CHEMBL4342521 (J Med Chem, 2020).
Active and inactive are the calls of the source. No cut-off for these calls is given here.

Columns and labels:
[1] = tested on: MV4-11; assay: Inhibition of p53 degradation in human MV4-11 cells harboring wild type p53/FLT3-ITD mutant at 100 nM after 12 hrs in presence of MDM2 inhibitor RG7388 by Western blot analysis relative to control; type: functional; details: MV4-11, 12 h
Method in brief: (§1)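 Cells (1,500,000 per well) grown 12 h, then drug-treated as specified. Lysed in RIPA buffer, sonicated, centrifuged, protein normalized by BCA. Run on 4–12% Bis-Tris gels in MES, transferred, probed overnight at 4 °C with primary antibodies at 1/1000. Actin served as reference for LC3-II quantitation.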

[2] = tested on: SK-MEL-5; assay: Antiproliferative activity against human SK-MEL-5 cells assessed as reduction in cell viability after 48 hrs by CellTiter-Blue assay; type: functional; details: SK-MEL-5, 48 h, read-out: LC50 (the source's name)
Method in brief: (§2)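 Cells grown in RPMI1640 with 10% FBS at 37 °C, 5% CO₂. 5,000–10,000 cells/well were pre-incubated overnight, and a time-zero CellTiter-Blue read was taken. Six 10-fold dilutions (top final 10 μM) were applied for 48 h, followed by 0.125 mg/mL CellTiter-Blue for 2–4 h. Resorufin fluorescence was read at ex 560/em 590 nm. […] Triplicates.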

[3] = tested on: KM12; assay: Antiproliferative activity against human KM12 cells assessed as reduction in cell viability after 48 hrs by CellTiter-Blue assay; type: functional; details: KM12, 48 h, read-out: LC50 (the source's name); method in brief: as §2
[4] = tested on: MV4-11; assay: Down regulation of MDM2 expression in human MV4-11 cells harboring wild type p53/FLT3-ITD mutant at 50 to 200 nM after 24 hrs by Western blot analysis; type: functional, cell-based; method in brief: as §1
[5] = tested on: CCRF-CEM; assay: Antiproliferative activity against human CCRF-CEM cells assessed as reduction in cell viability after 48 hrs by CellTiter-Blue assay; type: functional; details: read-out: LC50 (the source's name); method in brief: as §2
[6] = tested on: U-937; assay: Antiproliferative activity agaisnt p53 null human U937 cells at 10 uM after 48 hrs by CellTiter-blue assay; type: functional, cell-based
[7] = tested on: UACC-257; assay: Antiproliferative activity against human UACC257 cells assessed as reduction in cell viability after 48 hrs by CellTiter-Blue assay; type: functional; details: UACC-257, 48 h, read-out: LC50 (the source's name)
Method in brief: (§3)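 NCI-60 panel lines grown in RPMI1640 with 10% FBS at 37 °C, 5% CO₂. Seeded at 5,000–10,000 cells/well and pre-incubated overnight. Exposed for 48 h to six 10-fold dilutions (top final 10 μM), with a time-zero plate read at dosing. CellTiter-Blue (0.125 mg/mL) for 2–4 h, fluorescence 560/590 nm, triplicate curves.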

[8] = tested on: ACHN; assay: Antiproliferative activity against human ACHN cells assessed as reduction in cell viability after 48 hrs by CellTiter-Blue assay; type: functional; details: read-out: LC50 (the source's name); method in brief: as §2
[9] = AUC (0 to infinity) in CD1 mouse at 20 mg/kg, po via gavage after 24 hrs by LC-MS/MS analysis; type: ADME, organism-based; design: dose 20 mg/kg, time infinity, route oral; details: in vivo
Method in brief: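 Male CD-1 mice, fasted overnight, 3 per route; compound in PBS with 5% DMSO, iv bolus 5 mg/kg or oral gavage 20 mg/kg. Blood sampled at 5, 15, 30 min and 1–24 h. Plasma protein-precipitated with acetonitrile plus internal standard, quantified by LC-MS/MS (MRM). AUC by linear trapezoidal method; parameters by non-compartmental analysis.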

[10] = tested on: M14; assay: Antiproliferative activity against human M14 cells assessed as reduction in cell viability after 48 hrs by CellTiter-Blue assay; type: functional; details: M14, 48 h, read-out: LC50 (the source's name); method in brief: as §2
[11] = tested on: OVCAR-5; assay: Antiproliferative activity against human OVCAR5 cells assessed as reduction in cell viability after 48 hrs by CellTiter-Blue assay; type: functional; details: OVCAR-5, 48 h, read-out: LC50 (the source's name); method in brief: as §2
[12] = tested on: MV4-11; assay: Inhibition of p53 degradation in human MV4-11 cells at 200 nM after 24 hrs in presence of 5 nM bortezomib by Western blot analysis; type: functional, cell-based; method in brief: as §1
[13] = tested on: MDA-MB-435; assay: Antiproliferative activity against human MDA-MB-435 cells assessed as reduction in cell viability after 48 hrs by CellTiter-Blue assay; type: functional; details: MDA-MB-435, 48 h, read-out: LC50 (the source's name); method in brief: as §2
[14] = tested on: PC-3; assay: Antiproliferative activity against human PC3 cells assessed as reduction in cell viability after 48 hrs by CellTiter-Blue assay; type: functional; details: PC-3, 48 h, read-out: LC50 (the source's name); method in brief: as §2
[15] = tested on: MV4-11; assay: Induction of apoptosis in human MV4-11 cells harboring wild type p53/FLT3-ITD mutant assessed as cleavage of pro-caspase 3 at 50 to 200 nM after 24 hrs by Western blot analysis; type: functional, cell-based; method in brief: as §1
[16] = tested on: Hs-578T; assay: Antiproliferative activity against human Hs 578T cells assessed as reduction in cell viability after 48 hrs by CellTiter-Blue assay; type: functional; details: read-out: LC50 (the source's name); method in brief: as §2
[17] = tested on: RS4-11; assay: Effect on LC3 degradation in human RS4:11 cells harboring wild type p53/FLT3 at 50 to 200 nM after 24 hrs by Western blot analysis; type: functional, cell-based; method in brief: as §1
[18] = tested on: NCI-H322M; assay: Antiproliferative activity against human NCI-H322M cells assessed as reduction in cell viability after 48 hrs by CellTiter-Blue assay; type: functional; details: read-out: LC50 (the source's name); method in brief: as §2
[19] = tested on: UO-31; assay: Antiproliferative activity against human UO31 cells assessed as reduction in cell viability after 48 hrs by CellTiter-Blue assay; type: functional; details: UO-31, 48 h, read-out: LC50 (the source's name); method in brief: as §3
[20] = tested on: MV4-11; assay: Induction of apoptosis in human MV4-11 cells harboring wild type p53/FLT3-ITD mutant assessed as c-FLIP degradation at 50 to 200 nM after 24 hrs by Western blot analysis; type: functional, cell-based; method in brief: as §1
[21] = tested on: SF-295; assay: Antiproliferative activity against human SF295 cells assessed as reduction in cell viability after 48 hrs by CellTiter-Blue assay; type: functional; details: SF-295, 48 h, read-out: LC50 (the source's name); method in brief: as §2
[22] = tested on: SW-620; assay: Antiproliferative activity against human SW620 cells assessed as reduction in cell viability after 48 hrs by CellTiter-Blue assay; type: functional; details: SW-620, 48 h, read-out: LC50 (the source's name); method in brief: as §3
[23] = tested on: MV4-11; assay: Induction of autophagy in human MV4-11 cells harboring wild type p53/FLT3-ITD mutant assessed as LC-3 degradation at 50 to 200 nM after 24 hrs by Western blot analysis; type: functional, cell-based; method in brief: as §1
[24] = tested on: COLO 205; assay: Antiproliferative activity against human COLO205 cells assessed as reduction in cell viability after 48 hrs by CellTiter-Blue assay; type: functional; details: COLO 205, 48 h, read-out: LC50 (the source's name); method in brief: as §2

## CCCNNC(=O)/C=C/c1ccc(CNCCc2c(C)[nH]c3ccccc23)cc1.O=C(O)C(F)(F)F
[1]
  inhibition at 0.1 µM: 100%
[2]
  CC50: > 10 µM
[3]
  CC50: > 10 µM
[4]
  Activity: Active
[5]
  CC50: > 10 µM
[6]
  Activity: Active
[7]
  CC50: > 10 µM
[8]
  CC50: > 10 µM
[9]
  AUC: 265 ng·h/mL
[10]
  CC50: > 10 µM
[11]
  CC50: > 10 µM
[12]
  inhibition: Active
[13]
  CC50: > 10 µM
[14]
  CC50: > 10 µM
[15]
  Activity: Active
[16]
  CC50: > 10 µM
[17]
  Activity: inactive
[18]
  CC50: > 10 µM
[19]
  CC50: > 10 µM
[20]
  Activity: Active
[21]
  CC50: > 10 µM
[22]
  CC50: > 10 µM
[23]
  Activity: Active
[24]
  CC50: 0.66 µM
